CYP2C9 inh – blockers of cytochrome P450 2C9 activity – biochemical, luminescence, ADME assay, primary screen; P11712; CYP2C9 Supersomes, luciferin-H conversion; inhibition, % at 5 µM; actives 20% (n = 96,000);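 active = blocking of liver enzyme CYP2C9 beyond about 50% at 5 µM, limit read from the data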
Cav3 T inh – Cav3.2 calcium influx blockers – cell-based, Fluo-4 calcium fluorescence, FDSS, MLSMR library, primary screen | B-score at 10 µM | AID 449739, 2010 | actives 4% (n = 100,000) | Voltage-dependent T-type calcium channel subunit alpha-1H (Homo sapiens), O95180 | Cav3.2-expressing cells; hits give low values;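 active = single-dose well whose peak fluorescence ratio is a statistical outlier from its plate by either plate-standardised score or position-corrected B-score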
CYP2C19 activ – human CYP2C19 activators, primary screen, biochemical, luminescence | Cytochrome P450 2C19 (Homo sapiens), P33261 | recombinant CYP2C19, luciferin-H EGE luminescence; hits give high values; 0 = fully inhibited enzyme, 1 = untreated enzyme | activation factor at 5 µM | 96,000 tested, under 10 active | AID 1025, 2008;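 active = activation factor of at least 2 at 5 µM in the primary screen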;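 note: 0 = wells with 2.5 mM tranylcypromine and 1 = vehicle-only wells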
CYP2C9 act – human CYP2C9 activators, primary screen, biochemical, luminescence. Cytochrome P450 2C9 (Homo sapiens), P11712. recombinant CYP2C9, luciferin-H conversion; hits give high values; factor 1 = untreated enzyme, 0 = blocked. activation factor at 5 µM. actives 1.4% (n = 96,000). AID 1024, 2008;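 active = activation factor of 2 or more for CYP2C9 at a 5 µM dose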;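 note: 0 = sulfaphenazole-blocked wells and 1 = vehicle-only wells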
HIV Rev-RRE inh – HIV-1 Rev-RRE binding inhibitors, primary screen, biochemical, FRET, protein-RNA interaction; inhibition, % at 8 µM; Rev peptide-RRE RNA binding; actives 0.79% (n = 97,000); AID 704, 2007; P05866;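 active = inhibition above the screen-wide mean plus 3 SD, cut at about 35% in these data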;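 note: 0% = median DMSO wells and 100% = median Neomycin B control wells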
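assay system = Cy5-tagged RRE RNA duplex with fluorescein-tagged Rev peptide | incubation = 5 + 15 min at 25 °C | also added = labelled Rev peptide | measure = % inhibition of FRET ratio versus controls | benchmarks = DMSO wells as 0% and neomycin B wells as 100% inhibition | measured by = FRET fluorescence readout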
CYP2C19 inhib – blockers of cytochrome P450 2C19 activity – biochemical, luminescence, ADME assay, primary screen. P33261. CYP2C19 Supersomes, luciferin-H EGE luminescence, 30 min. actives 21% (n = 96,000). inhibition, % at 5 µM;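 active = CYP2C19 inhibition above a set limit at 5 µM in the primary screen, cut at about 50% in these data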;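 note: plate controls were negative control wells for no effect and 2.5 mM tranylcypromine positive control for full effect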
Starred values were filed as active, the others as inactive; . = not tested or not shown. This is a sample that favours compounds with a hit; in the whole collection about 27% have one here.

SMILES | CYP2C9 inh | Cav3 T inh | CYP2C19 activ | CYP2C9 act | HIV Rev-RRE inh | CYP2C19 inhib
CCO[C@@H]1OC(C(=O)N2CCN(C)CC2)=C[C@H](C(C)(C)C)[C@H]1CCCO | . | 0.59 | . | . | . | .
Cc1ccc(C(=O)/C=C/c2ccc3c(c2)OCO3)o1 | 34 | -1.2 | 0.5 | 0.7 | 1 | 54*
Fc1ccc(-c2csc3nnc(SCc4cccnc4)n23)cc1 | 10 | -0.026 | 0.2 | 0.9 | 2 | 83*
COc1ccc(-c2noc(CSc3nc(-c4ccccc4)cc(=O)[nH]3)n2)cc1OC | 60* | 0.054 | 0.6 | 0.4 | 6 | 44
Cc1csc(NC(=O)C(NS(=O)(=O)c2ccc(Br)s2)c2ccccc2)n1 (stereo unspecified) | 22 | -1.6 | 0.9 | 0.8 | 3 | 14
COc1cc(CCNc2ccc3nnc(-c4ccccc4)n3n2)cc(OC)c1OC | . | 1.1 | . | . | . | .
COc1ccc(N2CCN(c3nc(NC(C)(C)C)nc(N4CCCCC4)n3)CC2)cc1 | 46 | -3.7 | 0.8 | 0.5 | -3 | 17
Cc1oc2c(c1C(=O)c1ccc(Cl)cc1)C(=O)C(=O)c1ccccc1-2 | 22 | . | 0.7 | 0.8 | 8 | 28
CCc1cccc(CC)c1N(COC)C(=O)Cn1c(C(C)O)nc2ccccc21 (stereo unspecified) | 6 | -0.93 | 0.9 | 0.9 | 4 | 6
O=C(C1=C[C@@H](c2ccccc2)C[C@@H](OCCCCO)O1)N1CCOCC1 | . | 0.66 | . | . | . | .
COc1ccc(F)cc1S(=O)(=O)NC1CCCCCC1 | 38 | -0.42 | 0.7 | 0.6 | 10 | 35
COc1ccccc1NC(=O)CN1CCN(C2c3ccccc3-c3ccccc32)CC1 | 96* | -2.3 | 0.2 | 0 | -3 | 81*
COc1ccc(C2(C(=O)NC(C)C)CCCC2)cc1OC | 13 | -0.08 | 0.8 | 0.9 | 3 | 16
O=[N+]([O-])c1ccc2nc(/C=C/c3ccc(Cl)cc3)[nH]c2c1 | 43 | -2.4 | 0.7 | 0.6 | 8 | 32
COC(=O)c1ccc(=O)c2nc3/c(=C/O)c(O)cc(=O)c3[nH]c12 | . | 1 | . | . | . | .
CN(C(=O)NC(=O)C1=C(N2CCOCC2)/C(=C/c2ccccc2)CC1)S(C)(=O)=O | 6 | 2.4 | 0.8 | 0.9 | 2 | 19
CN(/N=C/c1c[nH]c2ccccc12)c1cnn(-c2ccc(F)c(Cl)c2)c(=O)c1Cl | 0 | -0.39 | 1.1 | 1 | 1 | -9
CC(C)(C)c1cc(CN2CCCCC2)cc(C(C)(C)C)c1O | 8 | -0.19 | 0.9 | 0.9 | -2 | 13
Cc1ccc(-c2nn(-c3ccccc3)cc2/C=N/NC(=O)c2ccc(Br)o2)cc1 | 52* | . | 0.7 | 0.5 | 7 | 29
COC(=O)C(C(=O)Nc1cc(C)on1)C1CCCCCC1 (stereo unspecified) | 52* | 0.2 | 0.4 | 0.5 | 2 | 64*
COc1ccc(S(=O)(=O)N2CCC(C(=O)NCC3CCCO3)CC2)cc1 (stereo unspecified) | -2 | 0.29 | 1 | 1 | 0 | -4
CCC(Sc1nnc(-c2ccc(C)c(Cl)c2)n1CC)C(=O)Nc1nccs1 (stereo unspecified) | 44 | -5.7* | 0.5 | 0.6 | . | 49
CC1=C(C(=O)Nc2ccccc2)C(c2ccncc2)C(C#N)=C(SCC(=O)NC(C)C)N1 (stereo unspecified) | 65* | 0.97 | 0.2 | 0.4 | -5 | 78*
CCCS(=O)(=O)N1CCCC(C(=O)NCCN2CCC(Cc3ccccc3)CC2)C1 (stereo unspecified) | 65* | 0.61 | 0.8 | 0.4 | -1 | 24
CCOC(=O)c1c(C)[nH]c(C)c1C(=O)COC(=O)c1ccc(Cl)c(S(=O)(=O)NCc2ccccc2)c1 | 80* | -4.1 | 0.2 | 0.2 | 9 | 82*
SMILES | CYP2C9 inh | Cav3 T inh | CYP2C19 activ | CYP2C9 act | HIV Rev-RRE inh | CYP2C19 inhib
COc1ccc(CN(C2CCCC2)S(=O)(=O)c2ccc(-n3cnnn3)cc2)cc1OC | . | 0.014 | . | . | 9 | .
O=C(O)c1ccc(NS(=O)(=O)c2ccc3nnn(O)c3c2)cc1 | -37 | 0.033 | 1.3 | 1.4 | 1 | -27
Cc1cc(C)nc(N(C#N)CN2C(=O)c3ccccc3C2=O)n1 | -180 | 0.02 | 1.1 | 2.8* | 4 | -5
CCN(CCNC(=O)CS(=O)(=O)Cc1nc(-c2cccc(OC)c2)oc1C)c1ccccc1 | 87* | -9* | 0.2 | 0.1 | 3 | 78*
Cc1ccc(N2CC(C(=O)NCc3ccc4c(c3)OCO4)CC2=O)cc1C (stereo unspecified) | -124 | 0.0099 | 0.9 | 2.2* | 1 | 8
CCCc1cc(=O)[nH]c(SCC(=O)NC)n1 | 16 | 0.26 | 0.9 | 0.8 | 5 | 8
COc1ccc2c(Cl)c(C(=O)NC3CCS(=O)(=O)C3)sc2c1 (stereo unspecified) | -16 | -0.31 | 1 | 1.2 | . | -2
CCOC(=O)CCN(Cc1cccs1)S(=O)(=O)c1ccc(F)cc1 | 36 | -1 | 0.2 | 0.6 | 4 | 75*
COCC(N)(c1ccccc1)c1nc2ccccc2n1C (stereo unspecified) | 2 | 0.75 | 0.5 | 1 | -1 | 52*
COC(=O)C1CC(=O)N(CCc2c[nH]c3ccccc23)C1 (stereo unspecified) | 34 | -0.27 | 0 | 0.7 | 1 | 97*
Cn1c2ccccc2c2c(C(=O)NCCCN3CCCC3=O)cn(C3CCCCC3)c(=O)c21 | 55* | -0.042 | 0.7 | 0.5 | 4 | 33
CCOc1ccc(S(=O)(=O)N(CC(=O)N2CCc3ccccc32)Cc2ccco2)cc1 | 52* | -0.93 | 0.1 | 0.5 | . | 92*
Cc1ccc(S(=O)(=O)Nc2nc3ccccc3nc2NCc2ccco2)cc1C | 100* | . | 0.7 | 0 | 11 | 27
CN1C(=O)/C(=C/c2ccccc2OCc2cccc(F)c2)NC1=S | 65* | 0.11 | 1 | 0.3 | -2 | -2
Cc1ccc(-c2nnc(N3CCN(c4ccccn4)CC3)c3ccccc23)cc1 | 32 | . | 0.5 | 0.7 | 6 | 46
Cc1c(C(=O)NCC(C)C)sc2nc(-c3ccc(F)cc3)cn12 | 14 | -0.083 | 1 | 0.9 | . | -2
Cc1ccc(S(=O)(=O)c2c(C)cc(C)nc2Oc2cccc(C(F)(F)F)c2)cc1 | 46 | -6.3* | 0.4 | 0.5 | 13 | 59*
CCCCCNC(=O)CN(c1ccc2c(c1)OCO2)S(C)(=O)=O | 10 | 0.0047 | 0.5 | 0.9 | -3 | 46
